Experimental data from ChEMBL document CHEMBL1221395, “Synthesis, anticancer activity and mitochondrial mediated apoptosis inducing ability of 2,5-diaryloxadiazole-pyrrolobenzodiazepine conjugates” (Bioorg Med Chem, 2010).
Calls of active or inactive are those of the source. No cut-off for these calls is given here.

Key:
[1] = tested on: Calf thymus DNA; assay: Binding affinity to calf thymus DNA assessed as change in melting temperature after 18 hrs; format: nucleic-acid assay; conditions: Bos taurus
How it was run: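 Thermal melting with duplex CT-DNA (100 µM in phosphate) and ligand (20 µM), added from methanol stock, [PBD]/[DNA] 1:5, in 10 mM sodium phosphate + 1 mM EDTA, pH 7.00; incubated at 37 °C for 18 h. A260 monitored while heating at 1 °C/min over 40–90 °C. Tm taken from d(A260)/dT maxima, corrected for methanol; ΔTm = Tm(DNA+ligand) − Tm(DNA alone); at least three determinations.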

[2] = tested on: HOP-62; assay: Cytotoxicity against human HOP62 cells after 24 hrs by WST-1 assay; format: functional; conditions: HOP-62, 24 h
[3] = tested on: A549; assay: Cytotoxicity against human A549 cells after 24 hrs by WST-1 assay; format: functional; conditions: A549, 24 h
[4] = tested on: PC-3; assay: Cytotoxicity against human PC3 cells after 24 hrs by WST-1 assay; format: functional; conditions: PC-3, 24 h
[5] = tested on: KB; assay: Cytotoxicity against human KB cells after 24 hrs by SRB assay
[6] = tested on: ZR-75-1; assay: Cytotoxicity against human ZR-75-1 cells by SRB assay
[7] = tested on: SiHa; assay: Cytotoxicity against human SiHa cells after 24 hrs by SRB assay
[8] = tested on: MCF7; assay: Cytotoxicity against human MCF7 cells by sulforhodamine B assay
[9] = Cytotoxicity against human Gurav cells after 24 hrs by WST-1 assay; format: functional
[10] = Cytotoxicity against human DWD cells by SRB assay
[11] = tested on: A2780; assay: Cytotoxicity against human A2780 cells by SRB assay
[12] = Lipophilicity, log P of the compound; format: physicochemical; conditions: octanol/water
[13] = tested on: COLO 205; assay: Cytotoxicity against human COLO205 cells after 24 hrs by SRB assay; conditions: COLO 205, 24 h
[14] = tested on: A-375; assay: Cell cycle arrest in human A375 cells assessed as accumulation at G1 phase after 24 hrs by FACS flow cytometry; parameters: concentration or dose not given beside the values
[15] = tested on: A-375; assay: Cell cycle arrest in human A375 cells assessed as accumulation at S phase after 24 hrs by FACS flow cytometry; parameters: concentration or dose not given beside the values
[16] = tested on: A-375; assay: Antitumor activity against human A375 cells assessed as upregulation of p53 protein level at 4 uM after 24 hrs by Western blotting; format: functional, cell-based
How it was run: (§1)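 A375 cells treated at 4 µM for 24 h. Lysates cleared at 12,000 rpm for 10 min, and protein quantified by Bradford. 30 µg per lane run on 12% SDS-PAGE and transferred to PVDF. Blocked 2 h in TBST with 5% blocking powder. Primary antibody overnight at 4 °C, HRP secondary (1:2000) 1 h at room temperature. β-actin used as loading control; untreated cells as control.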

[17] = tested on: A-375; assay: Induction of apoptosis in human A375 cells assessed as increase in cytochrome C protein level at 4 uM after 24 hrs by Western blotting; format: functional, cell-based; how it was run: as §1
[18] = tested on: A-375; assay: Antitumor activity against human A375 cells assessed as upregulation of p21 protein level at 4 uM after 24 hrs by Western blotting; format: functional, cell-based; how it was run: as §1
[19] = tested on: A-375; assay: Antitumor activity against human A375 cells assessed as upregulation of pRb protein level at 4 uM after 24 hrs by Western blotting; format: functional, cell-based; how it was run: as §1
[20] = tested on: A-375; assay: Induction of apoptosis in human A375 cells assessed as increase in Caspase 3 activation at 4 uM after 24 hrs by fluorimetry; format: functional, cell-based
How it was run: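 A375 cells exposed to 4 µM compound. Cell lysate incubated with DEVD-AFC substrate, with or without DEVD-CHO inhibitor, at 37 °C for 1 h in a fluorescent caspase-3 kit. Fluorescence read at excitation 400 nm, emission 505 nm.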

[21] = tested on: A-375; assay: Induction of apoptosis in human A375 cells assessed as increase in PARP protein level at 4 uM after 24 hrs by Western blotting; format: functional, cell-based; how it was run: as §1
[22] = tested on: A-375; assay: Cell cycle arrest in human A375 cells assessed as accumulation at G2/M phase after 24 hrs by FACS flow cytometry; parameters: concentration or dose not given beside the values
[23] = tested on: A-375; assay: Induction of apoptosis in human A375 cells assessed as increase in Bax protein level at 4 uM after 24 hrs by Western blotting; format: functional, cell-based; how it was run: as §1
[24] = tested on: A-375; assay: Cell cycle arrest in human A375 cells assessed as accumulation at Sub-G1 phase after 24 hrs by FACS flow cytometry; parameters: concentration or dose not given beside the values
[25] = tested on: A2780; assay: Cytotoxicity against human A2780 cells after 24 hrs by WST-1 assay; format: functional; conditions: A2780, 24 h
[26] = tested on: KB; assay: Cytotoxicity against human KB cells after 24 hrs by WST-1 assay; format: functional
[27] = Cytotoxicity against human DWD cells after 24 hrs by SRB assay
[28] = tested on: KB; assay: Cytotoxicity against human KB cells by SRB assay

Structure (SMILES) | ΔTm [1] | logP [12] | GI50 [2] | GI50 [3] | GI50 [4] | GI50 [5] | GI50 [6] | GI50 [7] | GI50 [8] | GI50 [9] | GI50 [10] | GI50 [11] | GI50 [13] | Activity [14] | Activity [15] | Activity [22] | Activity [24] | further results
COc1ccc(-c2nnc(-c3ccc(C(F)(F)F)cc3)o2)cc1OCCCOc1cc2c(cc1OC)C(=O)N1CCC[C@H]1C=N2 | 4 °C | 5.07 | < 100 nM | < 100 nM | 140 nM | < 100 nM | 110 nM | < 100 nM | 110 nM | < 100 nM | 110 nM | < 100 nM | < 100 nM | 72.28% | 7.51% | 2.26% | 17.93% | Activity [16]: Active; Activity [17]: Active; Activity [18]: Active; Activity [19]: Active; Activity [20]: Active; Activity [21]: Active; Activity [23]: Active
COc1cc2c(cc1O)N=C[C@@H]1CCCN1C2=O | – | 0.88 | 150 nM | 160 nM | 200 nM | – | – | 170 nM | 170 nM | 160 nM | – | – | 110 nM | 73.66% | 8.02% | 2.98% | 15.33% | GI50 [25]: 140 nM; GI50 [26]: 170 nM
COc1ccc(-c2nnc(-c3ccc(F)cc3)o2)cc1OCCCOc1cc2c(cc1OC)C(=O)N1CCC[C@H]1C=N2 | 2 °C | 4.39 | 160 nM | 150 nM | < 100 nM | 150 nM | < 100 nM | 170 nM | < 100 nM | 160 nM | < 100 nM | 140 nM | < 100 nM | 74% | 14.14% | 5.06% | 6.79% | Activity [17]: Active; Activity [20]: Active; Activity [21]: Active; Activity [23]: Active
COc1ccc(-c2nnc(-c3ccc(F)cc3)o2)cc1OCCCCCOc1cc2c(cc1OC)C(=O)N1CCC[C@H]1C=N2 | 1.8 °C | 5.17 | 120 nM | 140 nM | 160 nM | < 100 nM | 150 nM | 120 nM | 120 nM | < 100 nM | < 100 nM | < 100 nM | < 100 nM | – | – | – | – | –
COc1cccc2c1C(=O)c1c(O)c3c(c(O)c1C2=O)C[C@@](O)(C(=O)CO)C[C@@H]3O[C@H]1C[C@H](N)[C@H](O)[C@H](C)O1 [DOXORUBICIN] | – | – | 140 nM | – | – | – | – | 170 nM | 170 nM | 170 nM | – | 160 nM | 140 nM | – | – | – | – | GI50 [27]: 100 nM; GI50 [28]: 170 nM
COc1ccc(-c2nnc(-c3ccc(C(F)(F)F)cc3)o2)cc1OCCCCOc1cc2c(cc1OC)C(=O)N1CCC[C@H]1C=N2 | 2.1 °C | 5.44 | 160 nM | 110 nM | 160 nM | 150 nM | 120 nM | 170 nM | 140 nM | 140 nM | 150 nM | 140 nM | 160 nM | – | – | – | – | –
COc1ccc(-c2nnc(-c3ccc(C(F)(F)F)cc3)o2)cc1OCCCCCOc1cc2c(cc1OC)C(=O)N1CCC[C@H]1C=N2 | 1.7 °C | 5.84 | 130 nM | < 100 nM | 130 nM | 110 nM | 110 nM | 120 nM | < 100 nM | < 100 nM | < 100 nM | < 100 nM | 110 nM | – | – | – | – | –

Now from value to molecule, other results behind:

ΔTm [1] | logP [12] | Structure (SMILES) | GI50 [2] | GI50 [3] | GI50 [4] | GI50 [5] | GI50 [6] | GI50 [7] | GI50 [8] | GI50 [9] | GI50 [10] | GI50 [11] | GI50 [13] | Activity [14] | Activity [15] | Activity [22] | Activity [24] | further results
2.5 °C | 4.78 | COc1ccc(-c2nnc(-c3ccc(F)cc3)o2)cc1OCCCCOc1cc2c(cc1OC)C(=O)N1CCC[C@H]1C=N2 | 150 nM | 290 nM | 170 nM | < 100 nM | 170 nM | < 100 nM | 160 nM | 100 nM | 130 nM | < 100 nM | 150 nM | – | – | – | – | –
1.5 °C | 3.92 | COc1ccc(-c2nnc(-c3ccc(OC)c(OCCCOc4cc5c(cc4OC)C(=O)N4CCC[C@H]4C=N5)c3)o2)cc1OC | 130 nM | < 100 nM | < 100 nM | 110 nM | < 100 nM | 150 nM | < 100 nM | 110 nM | < 100 nM | 110 nM | < 100 nM | – | – | – | – | –
1.6 °C | 4.53 | COc1ccc(-c2nnc(-c3cc(OC)c(OC)c(OC)c3)o2)cc1OCCCCCOc1cc2c(cc1OC)C(=O)N1CCC[C@H]1C=N2 | < 100 nM | 140 nM | 150 nM | < 100 nM | 120 nM | < 100 nM | < 100 nM | < 100 nM | < 100 nM | < 100 nM | 120 nM | 73.5% | 10.4% | 2.34% | 13.76% | Activity [17]: Active; Activity [20]: Active; Activity [21]: Active; Activity [23]: Active
2.3 °C | 4.28 | COc1ccc(-c2nnc(-c3ccc(OC)c(OCCCCOc4cc5c(cc4OC)C(=O)N4CCC[C@H]4C=N5)c3)o2)cc1OC | 130 nM | < 100 nM | 130 nM | 110 nM | 120 nM | 130 nM | < 100 nM | < 100 nM | < 100 nM | < 100 nM | < 100 nM | – | – | – | – | –
1.9 °C | 3.76 | COc1ccc(-c2nnc(-c3cc(OC)c(OC)c(OC)c3)o2)cc1OCCCOc1cc2c(cc1OC)C(=O)N1CCC[C@H]1C=N2 | 170 nM | 110 nM | 140 nM | 140 nM | 120 nM | 180 nM | < 100 nM | 140 nM | < 100 nM | 140 nM | < 100 nM | – | – | – | – | –
2.1 °C | 4.13 | COc1ccc(-c2nnc(-c3cc(OC)c(OC)c(OC)c3)o2)cc1OCCCCOc1cc2c(cc1OC)C(=O)N1CCC[C@H]1C=N2 | 130 nM | < 100 nM | 160 nM | < 100 nM | 160 nM | 130 nM | 150 nM | < 100 nM | 120 nM | < 100 nM | < 100 nM | – | – | – | – | –
